Results as given in ChEMBL document CHEMBL1147950, “Polyphenols based on isoflavones as inhibitors of Helicobacter pylori urease” (Bioorg Med Chem, 2007).
Several values for one entry are separate records, joined by “and”; a condition that tells them apart may be missing. Equal values may be shown once.

Key:
[1] = target: Urease subunit alpha/Urease subunit beta (Helicobacter pylori (strain ATCC 700392 / 26695) (Campylobacterpylori)) (UniProt P69996+P14916); test: Inhibition of Helicobacter pylori ATCC 43504 urease at 400 ug/mL after 3 hrs pre-incubation
Urease subunit alpha/Urease subunit beta (Helicobacter pylori (strain ATCC 700392 / 26695) (Campylobacterpylori)), sequence (P14916 whole entry, looked up): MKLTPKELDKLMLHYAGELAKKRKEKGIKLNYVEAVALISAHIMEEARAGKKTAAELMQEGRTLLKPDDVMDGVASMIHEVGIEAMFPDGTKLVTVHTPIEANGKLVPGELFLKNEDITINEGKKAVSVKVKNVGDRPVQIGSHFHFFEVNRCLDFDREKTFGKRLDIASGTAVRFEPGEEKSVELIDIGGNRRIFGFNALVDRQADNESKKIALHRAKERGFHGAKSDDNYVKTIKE
Urease subunit alpha/Urease subunit beta (Helicobacter pylori (strain ATCC 700392 / 26695) (Campylobacterpylori)), sequence (P69996 whole entry, looked up): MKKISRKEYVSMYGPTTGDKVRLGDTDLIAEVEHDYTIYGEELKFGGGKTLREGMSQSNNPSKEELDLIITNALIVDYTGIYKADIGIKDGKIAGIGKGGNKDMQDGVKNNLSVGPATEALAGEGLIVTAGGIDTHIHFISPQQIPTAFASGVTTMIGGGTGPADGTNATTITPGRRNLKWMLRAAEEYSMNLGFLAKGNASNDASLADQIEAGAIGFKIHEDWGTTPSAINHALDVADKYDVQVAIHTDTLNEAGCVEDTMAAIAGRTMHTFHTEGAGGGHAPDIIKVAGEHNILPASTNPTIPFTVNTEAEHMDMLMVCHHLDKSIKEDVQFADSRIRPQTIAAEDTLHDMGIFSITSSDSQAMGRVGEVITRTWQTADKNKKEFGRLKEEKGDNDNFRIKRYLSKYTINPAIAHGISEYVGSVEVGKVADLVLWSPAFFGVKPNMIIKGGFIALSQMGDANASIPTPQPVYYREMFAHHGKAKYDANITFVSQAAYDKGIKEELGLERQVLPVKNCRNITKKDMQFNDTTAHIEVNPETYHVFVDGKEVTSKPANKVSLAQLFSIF
Outline: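 Urease from H. pylori ATCC 43504 cultured 24 h at 37 °C in brucella broth with 10% heat-inactivated horse serum, microaerobic (5% O2, 10% CO2, 85% N2). 4 U enzyme preincubated with test compound 3 h at room temperature. Activity read as ammonia production by the indophenol method; percent inhibition recorded.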

[2] = target: T1, Urease subunit alpha/Urease subunit beta (Helicobacter pylori (strain ATCC 700392 / 26695) (Campylobacterpylori), UniProt P69996); test: Inhibition of Helicobacter pylori ATCC 43504 urease in presence of 0.4 mM 2-mercaptoethanol after 3 hrs pre-incubation
T1 sequence (P69996 whole entry): as the sequence (P69996 whole entry, looked up) above
T1 sequence (P14916 whole entry, further chain): as the sequence (P14916 whole entry, looked up) above
Outline: (§1)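 Urease source: H. pylori ATCC 43504 grown 24 h at 37 °C, microaerobic (5% O2, 10% CO2, 85% N2), in brucella broth with 10% heat-inactivated horse serum. Enzyme (4 U) preincubated with test compound 3 h at room temperature. Ammonia production read by the indophenol method. IC50 values from triplicate measurements, reported as mean ± SD.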

[3] = target: T1, Urease subunit alpha/Urease subunit beta; test: Inhibition of Helicobacter pylori ATCC 43504 urease after 3 hrs pre-incubation; outline: as §1
[4] = target: T1, Urease subunit alpha/Urease subunit beta; test: Inhibition of Helicobacter pylori ATCC 43504 urease in presence of 0.4 mM dithiothreitol after 3 hrs pre-incubation; outline: as §1

SMILES | inhibition [1] | IC50 [2] [µM] | IC50 [3] [µM] | IC50 [4] [µM]
CC(=O)c1ccc(O)c(O)c1O | 38% | – | – | –
CC(=O)c1ccc(O)cc1O | 14% | – | – | –
O=c1c(-c2ccc(O)cc2)coc2c(O)c(O)ccc12 | 81.7% | > 1480 | 140 | > 1480
Oc1ccc(CCc2ccc(O)c(O)c2O)cc1 | 94.5% | 71 | 30 | 53
CC(=O)c1ccc(O)c(O)c1 | 41% | – | – | –
COc1c(O)cc(O)c2c(=O)c(-c3ccc(O)cc3)coc12 | 23% and 36% | – | – | –
CC(=O)NO [ACETOHYDROXAMIC ACID] | – | 19 | 17 | 18

Continued, in another order:

inhibition [1] | SMILES | IC50 [2] [µM] | IC50 [3] [µM] | IC50 [4] [µM]
44% | COc1ccc(CC(=O)c2ccc(O)c(O)c2O)cc1 | – | – | –
16% | O=C(Cc1ccc(O)cc1)c1ccc(O)cc1O | – | – | –
14% | COc1ccc(CC(=O)c2ccc(O)cc2O)cc1 | – | – | –
42% | COc1ccc(CC(O)c2ccc(OC)c(OC)c2O)cc1 (configuration not stated) | – | – | –
51% | O=C(Cc1ccc(O)cc1)c1ccc(O)c(O)c1O | – | – | –
17% | COc1c(O)cc(O)c(C(=O)Cc2ccc(O)cc2)c1O | – | – | –
39% | O=C(Cc1ccc(O)cc1)c1ccc(O)c(O)c1 | – | – | –
